A short description of series [1]: Cell viability. In kind it is cell-based. The settings on record: African green monkey, Vero cells. In a few lines:
(§1)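 Caco-2 and Vero cells were grown in DMEM with 10% FBS, and HUVEC in DMEM-F12 with 10% FBS, at 37 °C and 5% CO₂. Cells were seeded at 5.000 per well 24 h before treatment. Test compound was diluted from a 100 mM DMSO stock into 1% FBS medium at 1, 10, 30, 50, 100 and 150 µM. Controls were 10% DMSO and medium alone. At 24, 48 and 72 h, cells got resazurin (0.5 mg mL⁻¹ solution) for 4 h, read at ex 560/em 590 nm. IC50 was from curve fitting.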

The conditions of series [2]: SO + additive at 200 ppm. In outline:
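Thermogravimetry of sunflower oil with 200 ppm test compound: about 10 mg oil in a Pt crucible was heated from ambient to 700 °C at 5 °C min⁻¹ in air (60 mL min⁻¹), with N₂ purge on the balance. Onset temperature and temperatures at 5, 10 and 50% mass loss came from TG/DTG curves and were compared with unsupplemented oil.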

Series [3] can be described thus: Lipoperoxidation. The settings on record: SO + additive 200 ppm, 220 °C. In a few lines:
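Sunflower oil with 200 ppm test compound was heated on a hot plate at 25, 100, 180 and 220 °C for 30 min (ramp 2 °C min⁻¹). Oil (0.5 mL) was vortexed with TBA/TCA/HCl and centrifuged 3500 rpm for 5 min. Supernatant was heated 90 °C for 15 min and read at 535 nm against an MDA curve, as nmol MDA per mL oil. Unsupplemented oil was the control. Run in triplicate.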

Series [4] is described as follows: DPPH˙ scavenging activity. The note with it: 30 min, 515 nm; tested 10–100 µg mL^−1. In a few lines: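 Test compound (10–100 µg mL⁻¹) or 80% methanol control was mixed 1:2 (v/v) with DPPH solution, shaken, and kept 30 min at room temperature in the dark. Absorbance was read at 515 nm. Scavenging % = 100 × (1 − A sample/A DPPH blank). Ferulic and syringic acids served as references. Run in triplicate.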

The nature of series [5]: Cell viability. The note with it: human, Caco-2 cells. In kind it is cell-based. In outline:
as §1

A short description of series [6]: Schaal Oven Test, TBARS, sunflower oil. The settings on record: 60 °C, over 12 days. In a few lines:
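Schaal oven test (AOCS Cg5-97): supplemented olive or sunflower oil was held at 60 ± 5 °C in the dark for 12 days, sampled every 3 days. TBARS: oil was mixed with TBA/TCA/HCl and centrifuged. Supernatant was heated 90 °C for 15 min and read at 535 nm against an MDA curve (nmol MDA per mL oil). n = 3, compared with unsupplemented oil.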

Series [7] is described as follows: Cell viability. In kind it is cell-based. The settings on record: human, HUVEC cells. In a few lines: as §1

One may read the IC50 as the midpoint of a concentration-inhibition curve.

In series [1], `CCCCCOc1c(OC)cc(C(=O)O)cc1OC` [Compound 5c, 3,5-Dimethoxy-4-(pentyloxy)benzoic acid] came in with an IC50 at 24 h above 100 µM, an IC50 at 48 h above 100 µM and an IC50 at 72 h above 100 µM. Moreover, in series [2], the “Increase of onset temperature of mass loss (Tonset) in comparison with SO” value turned out to be 37 °C. In series [2] (TGA in air), the “T 5 (5% mass loss)” value turned out to be 368 °C, the “T 10 (10% mass loss)” value stood at 388 °C, the “T 50 (50% mass loss)” value stood at 426 °C and the “T onset (decomposition temperature: onset temperature)” value was found to be 318 °C. Besides, the “Reduction in secondary oxidation (TBARS) in comparison with SOcontrol” value in series [3] worked out at 5 times. Also, the “Antioxidant capacity (DPPH), IC50” value in series [4] was 34.98 ± 2.23 µg/mL. In series [5], this molecule came in with a 50% inhibitory concentration (IC50) at 24 h above 100 µM, an IC50 at 48 h above 100 µM and an IC50 at 72 h above 100 µM. Further, the “TBARS values compared with control” value in series [6] is “decreased the TBARS values”. In series [7], this molecule returned an IC50 at 24 h above 100 µM, a concentration for half-maximal inhibition (IC50) at 48 h above 100 µM and a concentration for half-maximal inhibition (IC50) at 72 h above 100 µM.
